Inconclusive results are not listed. Active and inactive are the calls of the source.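 Rule for the calls, unless noted: active = viability at or below 27.92% in each of two runs, the all-compound median minus 4 SD; inconclusive = no clear call, values can overlap the other calls; inactive = the rest.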
Legend:
[1] = S. cerevisiae growth inhibition in permissive medium (OD615), pilot counter-assay for S. cerevisiae lifespan shortening project, permissive growth control (AID 705;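 active = growth inhibition above 25% in both replicates, a cutoff set 3 SD above the mean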); details: OD615, 24 h, at 10 µM, hits give high values
In short: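 System: Engineered DeaD yeast | Buffer or medium: SC raffinose/galactose permissive medium | Incubation: Cells pre-grown 4 h, then 24 h compound exposure, 30 °C humidified | Measured by: Absorbance (optical density) at 615 nm | Read-out: Reduction in yeast growth (OD615)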

[2] = S. cerevisiae growth inhibition in restrictive medium, OD615, pilot screen, restrictive growth control, yeast lifespan reduction project (AID 706;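 active = growth inhibition above a set limit, 3 SD over mean compound inhibition, in both replicates, cut at about 43% in these data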;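 note: modified DeaD lifespan yeast strain shifted to restrictive glucose medium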); details: OD615, 48 h, at 10 µM, hits give high values
In short: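 Material: modified S. cerevisiae; Medium: glucose-based CSMM-D restrictive medium; Compound dosing: one concentration, 10 µM final, 0.25% DMSO; Incubation: 48 h compound exposure at 30 °C; Measured by: OD615.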

[3] = doxorubicin toxicity protection in MRP-1 cells – H69AR cells, CellTiter-Glo, duplicate, MRP-1 activator project, pilot screen (AID 807;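 active = viability increase at or above a cutoff of the median across tested compounds plus 3 SD, cut at about 8.5% in these data, passing the limit was not always enough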;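 note: compound pretreatment 18-22 h then 72 h combined with doxorubicin; 0% = doxorubicin alone and 100% = vehicle without doxorubicin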); details: H69AR viability with doxorubicin, CellTiter-Glo luminescence; at 10 µM; hits give high values
[4] = viability of HCT116 without oncogenic beta-catenin – human colon tumor cells, pilot screen (AID 823;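 active = cell viability at or below a set limit in both duplicate runs, the limit being the all-compound median minus 4 SD, cut at about 23% in these data, passing the limit was not always enough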;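 note: 0% = wells killed by 20 µM Hyamine and 100% = untreated DMSO cell wells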); details: HCT116 beta-catenin knockout viability, CellTiter-Glo, 60 h; at 10 µM; hits give low values
[5] = viability of PTEN-null HCT116 cells – cell-based, HCT116 clonal line, CellTiter-Glo, pilot screen (AID 824); details: HCT116 PTEN-deleted viability, 60 h, at 10 µM, hits give low values;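 note: 0% = 20 µM Hyamine control and 100% = vehicle cell control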
[6] = RAM pathway blockade in budding yeast – dse1pr::URA3 reporter, 5-FOA selection, pilot screen (AID 869;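 active = inhibition over a set limit, the all-compound mean plus 3 SD, in both replicate runs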;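 note: 0% = DMSO wells with no growth and 100% = 10 µM 1-NA-PP1 with full growth; RAM network block rescues cells from 5-FOA so hits raise OD615 growth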); details: S. cerevisiae dse1pr::URA3 5-FOA growth, OD615, 2 d; at 10 µM; hits give high values; strain carries analog-sensitive mutant Cbk1 kinase
[7] = RAM signaling pathway blockade in yeast – S. cerevisiae, Pdr1DBD-CYC8 efflux-inhibited sensitized strain, primary screen (AID 1298;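 active = RAM network inhibition above 8.4% in each of two replicates, 3 SD over the compound average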;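 note: 0% = DMSO untreated cells without growth and 100% = 10 µM 1-NA-PP1 full growth; higher means more yeast growth rescued from 5-FOA killing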); details: S. cerevisiae cbk1-as DSE1-URA3 strain, 5-FOA growth OD615, 2 d; at 50 µM; hits give high values

O=C(c1coc2ccccc2c1=O)N1CCN(c2cccc(C(F)(F)F)c2)CC1
inactive: growth inhibition [1] -20% | growth inhibition [2] -32.1% | viability increase [3] 0.69% | viability [4] 99.8% | viability [5] 99.9% | inhibition [6] 1.23% | RAM network inhibition [7] 5.68%

COC(=O)c1ccc(NC(=O)c2cccc(OC)c2)cc1
inactive: growth inhibition [1] -1.57% | growth inhibition [2] 7.93% | viability increase [3] 1.59% | viability [4] 69.9% | viability [5] 80.7% | inhibition [6] 0.875% | RAM network inhibition [7] 8.05%

Cc1cc(C)nc(/N=C2\NC(=O)CC(C(=O)O)N2CCc2c[nH]c3ccccc23)n1 (configuration not stated)
inactive: growth inhibition [1] -0.875% | growth inhibition [2] -4.41% | viability increase [3] -2.04% | viability [4] 93.3% | viability [5] 84.1% | inhibition [6] 0.67% | RAM network inhibition [7] -0.83%

CCN(CC)c1ccc(NS(=O)(=O)c2ccc3c(c2)oc(=O)n3C)c(C)c1
inactive: growth inhibition [1] -8.04% | growth inhibition [2] -10.8% | viability increase [3] -2.73% | viability [4] 83.2% | viability [5] 72.6% | inhibition [6] 1.33% | RAM network inhibition [7] -0.57%

CCOCC(=O)NCc1ccc2c(c1)cc(C)n2C
inactive: growth inhibition [1] -13.8% | growth inhibition [2] -14% | viability increase [3] -1.45% | viability [4] 103% | viability [5] 97.3% | inhibition [6] 0.65% | RAM network inhibition [7] 0.21%

CCc1ccccc1NC1c2ccccc2C(=O)N1Cc1ccco1 (configuration not stated)
inactive: growth inhibition [1] -4.26% | growth inhibition [2] 12.8% | viability increase [3] -4.71% | viability [4] 97.1% | viability [5] 84.8% | inhibition [6] 2.31% | RAM network inhibition [7] 3.95%

COc1ccc(CCNC(=O)CN(c2ccccc2OC)S(C)(=O)=O)cc1OC
inactive: growth inhibition [1] -2.94% | growth inhibition [2] 9.29% | viability increase [3] -1.9% | viability [4] 106% | viability [5] 96.8% | inhibition [6] 1.04% | RAM network inhibition [7] 1.38%

CCOC(=O)N1CCN(c2c(N3CCc4ccccc43)c(=O)c2=O)CC1
inactive: growth inhibition [1] -9.63% | growth inhibition [2] 14.6% | viability increase [3] -1.52% | viability [4] 105% | viability [5] 100% | inhibition [6] 2.05% | RAM network inhibition [7] -0.74%

Cc1cc(C)nc(SCC(=O)c2ccc(O)cc2O)n1
inactive: growth inhibition [1] -0.2% | growth inhibition [2] 9.03% | viability increase [3] -3.73% | viability [4] 99.7% | viability [5] 99.4% | inhibition [6] 1.04% | RAM network inhibition [7] -1.2%

COc1ccc2cc(CCNC(=O)c3c(-c4ccccc4Cl)noc3C)c(=O)[nH]c2c1
inactive: growth inhibition [1] -14.1% | growth inhibition [2] -21.1% | viability increase [3] -3.23% | viability [4] 103% | viability [5] 92.7% | inhibition [6] 1.02% | RAM network inhibition [7] 4.72%

COc1ccc(C(=O)c2coc3ccc(O)c(CN4CCOCC4)c23)cc1
inactive: growth inhibition [1] -5.46% | growth inhibition [2] -12% | viability increase [3] -4.42% | viability [4] 77.2% | viability [5] 80.3% | inhibition [6] 1.79% | RAM network inhibition [7] -1.13%

C=CCn1c(O)c(C2=c3ccccc3=NC2=O)sc1=Nc1ccc(O)cc1
active: viability [4] 2.1% | viability [5] 1.53%
inactive: growth inhibition [1] -4.33% | growth inhibition [2] -12% | viability increase [3] -8.74% | inhibition [6] 1.98% | RAM network inhibition [7] 2.7%

Cc1ccc2c(c1)C1(C(=O)N2C)N2CC3(C)CN1CC(C)(C2)C3=O (configuration not stated)
inactive: growth inhibition [1] 6.63% | growth inhibition [2] 0.76% | viability increase [3] -2.2% | viability [4] 99.1% | viability [5] 99% | inhibition [6] 1.27% | RAM network inhibition [7] 0.11%

CCCSCCCNC(=O)Cn1cc2c(n1)CCCCC2
inactive: growth inhibition [1] -3.9% | growth inhibition [2] 5.24% | viability increase [3] -2.42% | viability [4] 94% | viability [5] 93.2% | inhibition [6] -0.37% | RAM network inhibition [7] 3.05%

O=C(O)c1ccc(-n2cccc2)cc1O
inactive: growth inhibition [1] -2.21% | growth inhibition [2] -13.1% | viability increase [3] -1.52% | viability [4] 96.8% | viability [5] 101% | inhibition [6] 0.285% | RAM network inhibition [7] -0.83%

CC1CCN(CCCNC(=O)CN2CCN(Cc3ccc(Cl)cc3)C2=O)CC1
inactive: growth inhibition [1] -8.6% | growth inhibition [2] -8.52% | viability increase [3] -0.83% | viability [4] 90.8% | viability [5] 89.3% | inhibition [6] 2.27% | RAM network inhibition [7] 4.2%

Cc1ccc(S(=O)(=O)NCC(=O)N2CCC(C)CC2)cc1
inactive: growth inhibition [1] -17.5% | growth inhibition [2] -28.3% | viability increase [3] 0.72% | viability [4] 104% | viability [5] 107% | inhibition [6] 0.475% | RAM network inhibition [7] 4.08%

COc1cc(SC)ccc1C(=O)Nc1ccc2c(c1)OCCO2
inactive: growth inhibition [1] -7.61% | growth inhibition [2] -4.97% | viability increase [3] -0.82% | viability [4] 67.1% | viability [5] 65.8% | inhibition [6] 1.18% | RAM network inhibition [7] -0.97%

COc1ccccc1Nc1nc(N)nc(CN2CCOCC2)n1
inactive: growth inhibition [1] -12.9% | growth inhibition [2] -6.13% | viability increase [3] -0.98% | viability [4] 108% | viability [5] 101% | inhibition [6] 0.845% | RAM network inhibition [7] 3.74%

COc1cccc(C(c2sc3ncnn3c2O)N2CCc3ccccc3C2)c1 (configuration not stated)
inactive: growth inhibition [1] -0.12% | growth inhibition [2] 2.29% | viability increase [3] 2.58% | viability [4] 104% | viability [5] 93.2% | inhibition [6] 1.8% | RAM network inhibition [7] 11.3%

CCc1ccc(C2CC(c3ccc(Cl)cc3)n3nc(N)nc3N2)cc1 (configuration not stated)
inactive: growth inhibition [1] 3.64% | growth inhibition [2] 17.7% | viability increase [3] 1.85% | viability [4] 101% | viability [5] 90.4% | inhibition [6] 1.53% | RAM network inhibition [7] 2.02%

CC(=O)Oc1cc2c(C(=O)NCc3ccncc3)c(C)oc2c2ccccc12
inactive: growth inhibition [1] -15.1% | growth inhibition [2] -16.8% | viability increase [3] -3.14% | viability [4] 90.9% | viability [5] 95.8% | inhibition [6] 0.64% | RAM network inhibition [7] 8.02%

O=C(O)c1c2c(nc3ccc(S(=O)(=O)N4CCC(C(=O)N5CCCCC5)CC4)cc13)CCCC2
inactive: growth inhibition [1] -3.06% | growth inhibition [2] -3.51% | viability increase [3] 0.51% | viability [4] 97.3% | viability [5] 92.8% | inhibition [6] 0.79% | RAM network inhibition [7] 1.98%

C(#Cc1ccc(C#CCN2CCOCC2)cc1)CN1CCOCC1
inactive: growth inhibition [1] -17.1% | growth inhibition [2] -9.67% | viability increase [3] -0.83% | viability [4] 85.8% | viability [5] 87.2% | inhibition [6] 1.15% | RAM network inhibition [7] 3.18%

COc1ccc(OCCC(=O)OCC(=O)NCc2ccco2)cc1
inactive: growth inhibition [1] -11% | growth inhibition [2] 1.25% | viability increase [3] -1.75% | viability [4] 92.2% | viability [5] 92.2% | inhibition [6] 1.01% | RAM network inhibition [7] 4.11%

Cc1ccc(-c2nn3c(C)nnc3s2)cc1NC(=O)c1ccc(OC(C)C)cc1
inactive: growth inhibition [1] 12.3% | viability increase [3] -4.84% | viability [4] 79.4% | viability [5] 68.4% | inhibition [6] 0.855% | RAM network inhibition [7] 7.25%
active: growth inhibition [2] 56%

Clc1ccc(CCNc2ncnc3nc[nH]c23)cc1
active: growth inhibition [2] 48.5%
inactive: growth inhibition [1] 12.7% | viability increase [3] 0.89% | viability [4] 74.7% | viability [5] 77% | inhibition [6] -0.895% | RAM network inhibition [7] 2.97%

Cc1cc(NC(=O)CSc2nnc(Cc3cccn3C)n2CCc2ccccc2)no1
inactive: growth inhibition [1] 6.44% | growth inhibition [2] 14.2% | viability increase [3] -2.85% | viability [4] 93.2% | viability [5] 89.4% | inhibition [6] 0.955% | RAM network inhibition [7] 7.83%

COc1cccc(N(CC(=O)Nc2cccc(F)c2)S(C)(=O)=O)c1
inactive: growth inhibition [1] -5.09% | growth inhibition [2] -12.3% | viability increase [3] -1.38% | viability [4] 91.1% | viability [5] 97.5% | inhibition [6] 0.965% | RAM network inhibition [7] 3.51%

CCC(C)NC(=O)CNC(=O)Cn1c(C)cc2ccccc2c1=O (configuration not stated)
inactive: growth inhibition [1] -4.49% | growth inhibition [2] -8.84% | viability increase [3] -2.27% | viability [4] 102% | viability [5] 94.2% | inhibition [6] 0.04% | RAM network inhibition [7] 4.72%

Cn1cnnc1SCc1ccc(C#N)cc1Cl
inactive: growth inhibition [1] -9.5% | growth inhibition [2] -15.1% | viability increase [3] 0.63% | viability [4] 99.7% | viability [5] 97.8% | inhibition [6] 0.175% | RAM network inhibition [7] 4.52%

Cc1noc(C)c1S(=O)(=O)NCc1ccc2c(c1)OCO2
inactive: growth inhibition [1] -1.3% | growth inhibition [2] -6.16% | viability increase [3] -1.12% | viability [4] 97.5% | viability [5] 93.6% | inhibition [6] 2.77% | RAM network inhibition [7] 0.27%

CC(CCc1ccccc1)NC(=O)C1CCN(C(=O)c2sccc2-n2cccc2)CC1 (configuration not stated)
inactive: growth inhibition [1] -4.79% | growth inhibition [2] 0.295% | viability increase [3] 2.68% | viability [4] 93.8% | viability [5] 89.3% | inhibition [6] 1.75% | RAM network inhibition [7] 2.14%

CCCOc1cccc(C(=O)Nc2cccc(NC(=O)c3ccco3)c2)c1
inactive: growth inhibition [1] -11.2% | growth inhibition [2] -14.9% | viability increase [3] -3.58% | viability [4] 85.3% | viability [5] 91.6% | inhibition [6] 1.04% | RAM network inhibition [7] 8.68%

O=C(Nn1nnnc1Nc1ccccc1)C12CC3CC(CC(C3)C1)C2
inactive: growth inhibition [1] -3.62% | growth inhibition [2] -2.85% | viability increase [3] -5.83% | viability [4] 85.2% | viability [5] 86.5% | inhibition [6] 2.17% | RAM network inhibition [7] 4.63%

CCNc1nc2c(c(=O)[nH]c(=O)n2C)n1Cc1ccc(F)cc1
inactive: growth inhibition [1] -8.34% | growth inhibition [2] -8.31% | viability increase [3] -3.05% | viability [4] 99% | viability [5] 85.2% | inhibition [6] 0.035% | RAM network inhibition [7] 4.88%

Source: PubChem BioAssay
